Activity calls are given as the source filed them. No cut-off for these calls is given here.
Columns and labels:
[1] = biological target: T1, Nucleotide-binding oligomerization domain-containing protein 2 (Homo sapiens, UniProt Q9HC29); assay: Inhibition of MDP-induced human NOD2 signaling expressed in HEK-Blue cells preincubated for 3 hrs followed by MDP-stimulation for 20 hrs by spectrophotometry based SEAP reporter gene assay; assay type: cell-based
[2] = Cytotoxicity against HEK-Blue cells expressing human NOD2 assessed as reduction in cell growth at 0.3125 to 10000 nM incubated for 3 hrs by SRB assay; assay type: cell-based; details: 10 µM
[3] = biological target: T1, Nucleotide-binding oligomerization domain-containing protein 2; assay: Inhibition of NOD2 signaling in human PBMC derived macrophages assessed as inhibition of MDP-induced IL-6 mRNA expression at 1 to 10 uM preincubated for 1 hr followed by MDP-stimulation for 90 mins by RT-PCR method
[4] = biological target: T1, Nucleotide-binding oligomerization domain-containing protein 2; assay: Inhibition of MDP-stimulated human NOD2 activation expressed in HEK-Blue cells assessed as reduction in NOD2-mediated MAPK signaling by measuring decrease in phosphorylated p38 level preincubated for 1 hr followed by MDP-stimulation for 1 hr by Western blot method; assay type: cell-based
[5] = biological target: T1, Nucleotide-binding oligomerization domain-containing protein 2; assay: Inhibition of MDP-stimulated human NOD2 activation expressed in HEK-Blue cells assessed as reduction in NOD2-mediated NF-kB signaling by measuring decrease in phosphorylated RIP2 level preincubated for 1 hr followed by MDP-stimulation for 1 hr by Western blot method; assay type: cell-based
[6] = biological target: T1, Nucleotide-binding oligomerization domain-containing protein 2; assay: Inhibition of MDP-stimulated human NOD2 activation expressed in HEK-Blue cells assessed as reduction in NOD2-mediated MAPK signaling by measuring decrease in phosphorylated ERK1/2 level preincubated for 1 hr followed by MDP-stimulation for 1 hr by Western blot method; assay type: cell-based
[7] = biological target: T1, Nucleotide-binding oligomerization domain-containing protein 2; assay: Inhibition of MDP-stimulated human NOD2 activation expressed in HEK-Blue cells assessed as reduction in NOD2-mediated MAPK signaling by measuring decrease in phosphorylated JNK level preincubated for 1 hr followed by MDP-stimulation for 1 hr by Western blot method; assay type: cell-based
[8] = biological target: T1, Nucleotide-binding oligomerization domain-containing protein 2; assay: Inhibition of MDP-stimulated human NOD2 activation expressed in HEK-Blue cells assessed as reduction in NOD2-mediated NF-kB signaling by measuring decrease in IkBalpha level preincubated for 1 hr followed by MDP-stimulation for 1 hr by Western blot method; assay type: cell-based
[9] = biological target: T1, Nucleotide-binding oligomerization domain-containing protein 2; assay: Inhibition of MDP-stimulated NOD2 activation in human PBMC derived macrophages assessed as reduction in NOD2-mediated NF-kB signaling by measuring decrease in phosphorylated RIP2 level preincubated for 1 hr followed by MDP-stimulation for 1 hr by Western blot method
[10] = biological target: T1, Nucleotide-binding oligomerization domain-containing protein 2; assay: Inhibition of MDP-stimulated NOD2 activation in human PBMC derived macrophages assessed as reduction in NOD2-mediated MAPK signaling by measuring decrease in phosphorylated ERK1/2 level preincubated for 1 hr followed by MDP-stimulation for 1 hr by Western blot method
[11] = biological target: T1, Nucleotide-binding oligomerization domain-containing protein 2; assay: Inhibition of MDP-stimulated NOD2 activation in human PBMC derived macrophages assessed as reduction in NOD2-mediated MAPK signaling by measuring decrease in phosphorylated p38 level preincubated for 1 hr followed by MDP-stimulation for 1 hr by Western blot method
[12] = biological target: T1, Nucleotide-binding oligomerization domain-containing protein 2; assay: Inhibition of MDP-stimulated NOD2 activation in human PBMC derived macrophages assessed as reduction in NOD2-mediated MAPK signaling by measuring decrease in phosphorylated JNK level preincubated for 1 hr followed by MDP-stimulation for 1 hr by Western blot method
[13] = biological target: T1, Nucleotide-binding oligomerization domain-containing protein 2; assay: Inhibition of MDP-stimulated NOD2 activation in human PBMC derived macrophages assessed as reduction in NOD2-mediated NF-kB signaling by measuring decrease in IkBalpha level preincubated for 1 hr followed by MDP-stimulation for 1 hr by Western blot method
[14] = biological target: Receptor-interacting serine/threonine-protein kinase 2 (Homo sapiens) (UniProt O43353); assay: Inhibition of recombinant human N-terminal GST-tagged RIP2 (1 to 299 residues) expressed in baculovirus infected Sf9 cells at 10 uM using MBP as substrate incubated for 60 mins in presence of ATP by ADP-Glo assay
Sequence of Receptor-interacting serine/threonine-protein kinase 2 (Homo sapiens) (O43353 whole entry, the tested form may be a part): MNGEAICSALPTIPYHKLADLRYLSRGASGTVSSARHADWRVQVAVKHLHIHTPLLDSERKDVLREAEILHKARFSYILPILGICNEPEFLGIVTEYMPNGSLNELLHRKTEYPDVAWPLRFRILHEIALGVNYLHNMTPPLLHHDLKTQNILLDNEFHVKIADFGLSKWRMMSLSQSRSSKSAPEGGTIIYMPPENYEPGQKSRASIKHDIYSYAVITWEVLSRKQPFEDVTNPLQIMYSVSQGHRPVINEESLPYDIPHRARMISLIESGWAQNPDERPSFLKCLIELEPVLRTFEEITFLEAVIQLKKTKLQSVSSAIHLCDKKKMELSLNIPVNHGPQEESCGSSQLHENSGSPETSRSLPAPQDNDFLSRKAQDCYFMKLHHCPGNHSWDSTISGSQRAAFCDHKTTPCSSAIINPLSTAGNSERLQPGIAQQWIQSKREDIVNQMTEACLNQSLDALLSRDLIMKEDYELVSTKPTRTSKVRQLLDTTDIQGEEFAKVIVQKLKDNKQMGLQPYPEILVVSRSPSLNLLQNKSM

[15] = biological target: T1, Nucleotide-binding oligomerization domain-containing protein 2; assay: Inhibition of His-tagged and FLAG-tagged NOD2 (unknown origin) self-oligomerization expressed in HEK293T cells at 10 uM preincubated for 1 hr followed by MDP stimulation for 15 mins by co-immunoprecipitation assay; assay type: cell-based
[16] = biological target: T1, Nucleotide-binding oligomerization domain-containing protein 2; assay: Inhibition of MDP-induced human NOD2 signaling expressed in HEK-Blue cells at 10 uM preincubated for 3 hrs followed by MDP-stimulation for 20 hrs by spectrophotometry based SEAP reporter gene assay relative to control; assay type: cell-based
[17] = system: Lewis lung carcinoma cell line; assay: (§1) Potentiation of paclitaxel-induced antitumor activity against mouse LLC cells implanted in C57BL/6N mouse assessed as reduction in tumor weight at 30 mg/kg, iv administered once in every two days and paclitaxel treatment once in every four days measured 4 weeks after implantation; assay type: functional, organism-based
[18] = system: Lewis lung carcinoma cell line; assay: as §1, with “inhibition of lung” for “reduction in”, “metastasis” for “weight”, “implantation relative to control” for “implantation”; assay type: functional
[19] = system: Lewis lung carcinoma cell line; assay: Antitumor activity against mouse LLC cells implanted in C57BL/6N mouse assessed as inhibition of lung tumor metastasis at 30 mg/kg, iv administered once in every two days measured 4 weeks after implantation; assay type: functional, organism-based
[20] = system: Lewis lung carcinoma cell line; assay: Antitumor activity against mouse LLC cells implanted in C57BL/6N mouse assessed as reduction in tumor weight at 30 mg/kg, iv administered once in every two days measured 4 weeks after implantation; assay type: functional, organism-based
[21] = Cytotoxicity against HEK-Blue cells expressing human NOD2 assessed as reduction in cell growth at 0.3125 to 10000 nM preincubated for 3 hrs followed by MDP-stimulation for 20 hrs by SRB assay; assay type: cell-based; details: 10 µM
[22] = Cmax in tumor of LLC tumor bearing C57BL/6N mouse at 30 mg/kg, iv by LC-MS/MS analysis; assay type: ADME, organism-based, Neoplasm; design: dose 30 mg/kg, route intravenous; details: in vivo
How it was run: (§2)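 LLC tumor-bearing mice received a single iv injection at 30 mg/kg; tumor tissue was sampled over time and assayed for intact conjugate and its metabolites PTX and MDA-linker. Tmax in h and Cmax in nmol/g tumor were reported, n=5 mice.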

[23] = AUC (0 to t) in tumor of LLC tumor bearing C57BL/6N mouse at 30 mg/kg, iv up to 24 hrs by LC-MS/MS analysis; assay type: ADME, organism-based, Neoplasm; details: in vivo; how it was run: as §2
[24] = Tmax in tumor of LLC tumor bearing C57BL/6N mouse assessed as paclitaxel level at 30 mg/kg, iv by LC-MS/MS analysis; assay type: ADME, organism-based, Neoplasm; details: in vivo; how it was run: as §2
[25] = Cmax in tumor of LLC tumor bearing C57BL/6N mouse assessed as paclitaxel level at 30 mg/kg, iv by LC-MS/MS analysis; assay type: ADME, organism-based, Neoplasm; design: dose 30 mg/kg, route intravenous; details: in vivo; how it was run: as §2
[26] = AUC (0 to t) in tumor of LLC tumor bearing C57BL/6N mouse assessed as paclitaxel level at 30 mg/kg, iv up to 24 hrs by LC-MS/MS analysis; assay type: ADME, organism-based, Neoplasm; details: in vivo; how it was run: as §2
[27] = Tmax in tumor of LLC tumor bearing C57BL/6N mouse assessed as MDA-linker level at 30 mg/kg, iv by LC-MS/MS analysis; assay type: ADME, organism-based, Neoplasm; details: in vivo; how it was run: as §2
[28] = Cmax in tumor of LLC tumor bearing C57BL/6N mouse assessed as MDA-linker level at 30 mg/kg, iv by LC-MS/MS analysis; assay type: ADME, organism-based, Neoplasm; design: dose 30 mg/kg, route intravenous; details: in vivo; how it was run: as §2
[29] = AUC (0 to t) in tumor of LLC tumor bearing C57BL/6N mouse assessed as MDA-linker level at 30 mg/kg, iv up to 24 hrs by LC-MS/MS analysis; assay type: ADME, organism-based, Neoplasm; details: in vivo; how it was run: as §2
[30] = biological target: T1, Nucleotide-binding oligomerization domain-containing protein 2; assay: Activation of human NOD2 signaling expressed in HEK-Blue cells incubated for 3 hrs by spectrophotometry based SEAP reporter gene assay; assay type: cell-based
[31] = system: Lewis lung carcinoma cell line; assay: Antitumor activity against mouse LLC cells implanted in iv dosed C57BL/6N mouse assessed as tumor growth inhibition; assay type: functional, organism-based
[32] = Cytotoxicity against HEK-Blue cells expressing human NOD2 assessed as reduction in cell growth at 1.5625 to 50000 nM incubated for 3 hrs by SRB assay; assay type: cell-based; details: 50 µM
[33] = Cytotoxicity against HEK-Blue cells expressing human NOD2 assessed as reduction in cell growth at 1.5625 to 50000 nM preincubated for 3 hrs followed by MDP-stimulation for 20 hrs by SRB assay; assay type: cell-based; details: 50 µM

T1 sequence (Q9HC29 whole entry, the tested form may be a part): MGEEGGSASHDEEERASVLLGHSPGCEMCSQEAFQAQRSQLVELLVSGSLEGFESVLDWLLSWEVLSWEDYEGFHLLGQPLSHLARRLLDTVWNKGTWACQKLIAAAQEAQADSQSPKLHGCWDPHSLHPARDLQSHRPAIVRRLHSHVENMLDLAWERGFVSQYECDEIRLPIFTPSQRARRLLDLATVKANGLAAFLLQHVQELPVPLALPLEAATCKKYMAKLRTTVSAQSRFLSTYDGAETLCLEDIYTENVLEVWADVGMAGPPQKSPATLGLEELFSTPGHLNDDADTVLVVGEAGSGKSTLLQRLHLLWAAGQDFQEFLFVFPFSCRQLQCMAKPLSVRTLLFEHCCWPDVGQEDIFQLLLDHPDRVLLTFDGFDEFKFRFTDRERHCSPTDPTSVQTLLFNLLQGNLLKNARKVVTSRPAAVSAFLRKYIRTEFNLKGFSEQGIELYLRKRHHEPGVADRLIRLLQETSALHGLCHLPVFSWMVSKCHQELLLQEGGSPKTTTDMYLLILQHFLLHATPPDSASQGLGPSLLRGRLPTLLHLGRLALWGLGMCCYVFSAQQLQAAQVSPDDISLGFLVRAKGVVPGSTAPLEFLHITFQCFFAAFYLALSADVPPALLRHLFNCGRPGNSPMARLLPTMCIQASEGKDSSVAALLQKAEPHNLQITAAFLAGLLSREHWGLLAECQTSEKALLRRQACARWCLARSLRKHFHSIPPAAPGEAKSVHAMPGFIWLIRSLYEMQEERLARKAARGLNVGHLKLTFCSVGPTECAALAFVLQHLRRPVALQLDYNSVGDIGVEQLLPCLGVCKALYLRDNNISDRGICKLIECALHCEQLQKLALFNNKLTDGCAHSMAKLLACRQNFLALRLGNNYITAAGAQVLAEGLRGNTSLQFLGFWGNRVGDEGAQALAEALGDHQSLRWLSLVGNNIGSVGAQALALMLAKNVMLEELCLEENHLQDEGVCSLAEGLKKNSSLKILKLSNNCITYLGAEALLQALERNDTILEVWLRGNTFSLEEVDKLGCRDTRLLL

CC(=O)O[C@H]1C(=O)[C@@]2(C)[C@H]([C@H](OC(=O)c3ccccc3)[C@]3(O)C[C@H](OC(=O)[C@H](OCCC(=O)NCCCC[C@H](NC(=O)CC[C@@H](NC(=O)[C@H](C)NC(=O)/C=C/c4ccc(Cl)cc4)C(N)=O)C(N)=O)[C@@H](NC(=O)c4ccccc4)c4ccccc4)C(C)=C1C3(C)C)[C@]1(OC(C)=O)CO[C@@H]1C[C@@H]2O
inhibition activity call (active/not active) [1]: Active
Activity [2]: Non-Toxic
inhibition [3]: Active
inhibition [4]: Dose-dependent effect
inhibition [5]: Dose-dependent effect
inhibition [6]: Dose-dependent effect
inhibition [7]: Dose-dependent effect
inhibition [8]: Dose-dependent effect
inhibition [9]: Dose-dependent effect
inhibition [10]: Dose-dependent effect
inhibition [11]: Dose-dependent effect
inhibition [12]: Dose-dependent effect
inhibition [13]: Dose-dependent effect
inhibition [14]: inactive
inhibition [15]: Active
inhibition [16]: 50%
TGI [17]: Active
fold change (FC) [18]: 2
inhibition [19]: inactive
TGI [20]: inactive
Activity [21]: Non-Toxic

CC(=O)O[C@H]1C(=O)[C@@]2(C)[C@H]([C@H](OC(=O)c3ccccc3)[C@]3(O)C[C@H](OC(=O)[C@H](OC(=O)CCC(=O)NCCCC[C@H](NC(=O)CC[C@@H](NC(=O)[C@H](C)NC(=O)/C=C/c4ccc(Cl)cc4)C(N)=O)C(N)=O)[C@@H](NC(=O)c4ccccc4)c4ccccc4)C(C)=C1C3(C)C)[C@]1(OC(C)=O)CO[C@@H]1C[C@@H]2O
Cmax [22]: 15.39 nmol/g
AUCt [23]: 211.02 nmol·h/g
Tmax [24]: 12 h
Cmax [25]: 5.83 nmol/g
AUCt [26]: 89.63 nmol·h/g
Tmax [27]: 10.4 h
Cmax [28]: 1.01 nmol/g
AUCt [29]: 16.27 nmol·h/g

C[C@H](NC(=O)/C=C/c1ccc(Cl)cc1)C(=O)N[C@H](CCC(=O)N[C@@H](CCCCNC(=O)CCC(=O)O)C(N)=O)C(N)=O
inhibition activity call (active/not active) [1]: inactive
Activity [30]: inactive
TGI [31]: inactive
Activity [32]: Non-Toxic
Activity [33]: Non-Toxic
